Assay results as given in ChEMBL document CHEMBL1154122, “A comprehensive study of Sansalvamide A derivatives: The structure-activity relationships of 78 derivatives in two pancreatic cancer cell lines” (2009).
Square brackets hold non-standard residues; d marks the D form. Peptide text beside a SMILES is read from it. * marks the point of attachment. NMeF = CN[C@@H](Cc1ccccc1)C(=O)O; dNMeF = CN[C@H](Cc1ccccc1)C(=O)O; Tic = O=C(O)[C@@H]1Cc2ccccc2CN1; Cha = N[C@@H](CC1CCCCC1)C(=O)O; NMeL = CN[C@@H](CC(C)C)C(=O)O; dNMeL = CN[C@H](CC(C)C)C(=O)O; dNMeV = CN[C@@H](C(=O)O)C(C)C; NMeV = CN[C@H](C(=O)O)C(C)C; Orn = NCCC[C@H](N)C(=O)O; dAbu = CC[C@@H](N)C(=O)O; Abu = CC[C@H](N)C(=O)O; Cbz = O=C(OCc1ccccc1)*; Bn = c1ccc(C*)cc1; Sar = CNCC(=O)O

Columns and labels:
[1] = Cytotoxicity against human PL45 cells after 56 hrs by [3H]thymidine uptake assay; type: functional
Summary of the method: (§1)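 Cells seeded at 2000–2500/well in DMEM with L-glutamine, 10% FBS and 1% penicillin-streptomycin. […] After 56 h, 3H-thymidine was added for 16 h more (72 h total), then cells were harvested and counted (CPM). Inhibition = 1 − CPM treated/DMSO; IC50 taken from curves, mean and SEM.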

BXPC-3 = experiment: Cytotoxicity against human BxPC3 cells after 56 hrs by [3H]thymidine uptake assay; type: functional; summary of the method: as §1

Compound	growth inhibition (GI) [1] [%]	growth inhibition (GI) (BXPC-3) [%]
CC(C)C[C@@H]1NC(=O)[C@H](Cc2ccccc2)NC(=O)[C@@H](Cc2ccccc2)N(C)C(=O)[C@H](C(C)C)NC(=O)[C@H](CCCCN)NC1=O (cyclo(FLKV[dNMeF]))	26	30
CC(C)C[C@@H]1NC(=O)[C@H](Cc2ccccc2)NC(=O)[C@H](CC(C)C)NC(=O)[C@@H](C(C)C)NC(=O)[C@H](CCCCN)NC1=O (cyclo(FLK[dV]L))	23	24
CC(C)C[C@@H]1NC(=O)[C@H](Cc2ccccc2)NC(=O)[C@H](CC(C)C)N(C)C(=O)[C@H](C(C)C)NC(=O)[C@H](CC(C)C)NC1=O (cyclo(FLLV[NMeL]))	0	0
CC(C)C[C@@H]1NC(=O)[C@H](Cc2ccccc2)NC(=O)[C@@H](CC(C)C)N(C)C(=O)[C@H](C(C)C)NC(=O)[C@H](CC(C)C)NC1=O (cyclo(FLLV[dNMeL]))	5	2
CC(C)C[C@@H]1NC(=O)[C@H](Cc2ccccc2)NC(=O)[C@@H](CO)NC(=O)[C@H](C(C)C)NC(=O)[C@H](CC(C)C)NC1=O (cyclo(FLLV[dS]))	32	25
CC[C@H]1NC(=O)[C@H](CC(C)C)NC(=O)[C@H](CC(C)C)NC(=O)[C@H](Cc2ccccc2)NC(=O)[C@H](CC(C)C)NC1=O (cyclo(FLL[dAbu]L))	12	17
CC(C)C[C@@H]1NC(=O)[C@H](Cc2ccccc2)NC(=O)[C@H](CC(C)C)NC(=O)[C@@H](Cc2ccccc2)NC(=O)[C@H](CC(C)C)NC1=O (cyclo(FLL[dF]L))	33	8
CC(C)C[C@@H]1NC(=O)[C@H](Cc2ccccc2)NC(=O)[C@@H](CC(C)C)N(C)C(=O)[C@@H](C(C)C)N(C)C(=O)[C@H](CC(C)C)NC1=O (cyclo(FLL[dNMeV][dNMeL]))	22	0
CC(C)C[C@@H]1NC(=O)[C@H](Cc2ccccc2)NC(=O)[C@H](CC(C)C)NC(=O)[C@@H](CO)NC(=O)[C@H](CC(C)C)NC1=O (cyclo(FLL[dS]L))	25	22
CC(C)C[C@@H]1NC(=O)[C@H](C(C)C)NC(=O)[C@H](CC(C)C)N(C)C(=O)[C@H](CC(C)C)NC(=O)[C@H](Cc2ccccc2)NC1=O (cyclo(FL[NMeL]VL))	23	52
CC(C)[C@@H]1NC(=O)[C@H](Cc2ccccc2)NC(=O)[C@@H](COCc2ccccc2)NC(=O)[C@H](C(C)C)NC(=O)[C@H](C(C)C)NC1=O (cyclo(FVVV[dS](Bn)))	28	17
CC(C)[C@@H]1NC(=O)[C@H](Cc2ccccc2)NC(=O)[C@@H](CO)NC(=O)[C@H](C(C)C)NC(=O)[C@H](C(C)C)NC1=O (cyclo(FVVV[dS]))	7	13
CC[C@H]1NC(=O)[C@H](C(C)C)NC(=O)[C@H](C(C)C)NC(=O)[C@H](Cc2ccccc2)NC(=O)[C@H](C(C)C)NC1=O (cyclo(FVV[dAbu]V))	32	26
CC(C)[C@@H]1NC(=O)[C@H](Cc2ccccc2)NC(=O)[C@H](C(C)C)NC(=O)[C@@H](COCc2ccccc2)NC(=O)[C@H](C(C)C)NC1=O (cyclo(FVV[dS](Bn)V))	0	15
CC(C)[C@@H]1NC(=O)[C@H](Cc2ccccc2)NC(=O)[C@H](C(C)C)NC(=O)[C@@H](CO)NC(=O)[C@H](C(C)C)NC1=O (cyclo(FVV[dS]V))	18	20
CC(C)[C@@H]1NC(=O)[C@H](Cc2ccccc2)NC(=O)[C@H](C(C)C)NC(=O)[C@@H](C(C)C)NC(=O)[C@H](C(C)C)NC1=O (cyclo(FVV[dV]V))	25	11
CC(C)C[C@@H]1NC(=O)[C@H](C(C)C)NC(=O)[C@H](CCCCNC(=O)OCc2ccccc2)NC(=O)[C@H](CC(C)C)N(C)C(=O)[C@H](Cc2ccccc2)NC1=O (cyclo(F[NMeL]K(Cbz)VL))	36	35
CC(C)C[C@@H]1NC(=O)[C@H](C(C)C)NC(=O)[C@H](CCCCN)NC(=O)[C@H](CC(C)C)N(C)C(=O)[C@H](Cc2ccccc2)NC1=O (cyclo(F[NMeL]KVL))	9	11

Compound	growth inhibition (GI) [1] [%]	growth inhibition (GI) (BXPC-3) [%]
CC(C)C[C@@H]1NC(=O)[C@H](C(C)C)N(C)C(=O)[C@H](CC(C)C)NC(=O)[C@H](CC(C)C)N(C)C(=O)[C@H](Cc2ccccc2)NC1=O (cyclo(F[NMeL]L[NMeV]L))	0	0
CC(C)C[C@@H]1NC(=O)[C@H](CC(C)C)N(C)C(=O)[C@H](Cc2ccccc2)NC(=O)[C@H](CC(C)C)N(C)C(=O)[C@H](C(C)C)N(C)C1=O (cyclo(F[NMeL]L[NMeV][NMeL]))	0	0
CC(C)C[C@@H]1NC(=O)CN(C)C(=O)[C@H](Cc2ccccc2)NC(=O)[C@H](C(C)C)NC(=O)[C@@H](C(C)C)NC1=O (cyclo(F[Sar]L[dV]V))	0	22
CC(C)C[C@@H]1NC(=O)[C@H](C(C)C)NC(=O)[C@H](CC(C)C)N(C)C(=O)[C@@H](CC(C)C)NC(=O)[C@H](Cc2ccccc2)NC1=O (cyclo(F[dL][NMeL]VL))	25	71
CC(C)C[C@@H]1NC(=O)[C@@H](Cc2ccccc2)NC(=O)[C@@H](CC(C)C)NC(=O)[C@@H](C(C)C)NC(=O)[C@H](CCCCNC(=O)OCc2ccccc2)NC1=O (cyclo(K(Cbz)[dV][dL][dF]L))	12	38
CC(C)C[C@@H]1NC(=O)[C@@H](Cc2ccccc2)NC(=O)[C@@H](CC(C)C)NC(=O)[C@@H](C(C)C)NC(=O)[C@H](CCCCN)NC1=O (cyclo(K[dV][dL][dF]L))	0	28
CC(C)C[C@@H]1NC(=O)[C@H](CC(C)C)NC(=O)[C@@H]2Cc3ccccc3CN2C(=O)[C@H](CC(C)C)NC(=O)[C@H](C(C)C)NC1=O (cyclo(LLVL[Tic]))	35	54
CC(C)C[C@@H]1NC(=O)[C@H](CC(C)C)NC(=O)[C@@H](Cc2c[nH]c3ccccc23)NC(=O)[C@H](CC(C)C)NC(=O)[C@H](C(C)C)NC1=O (cyclo(LLVL[dW]))	18	30
CC(C)C[C@@H]1NC(=O)[C@H](CC(C)C)NC(=O)[C@@H](Cc2ccc(O)cc2)NC(=O)[C@H](CC(C)C)NC(=O)[C@H](C(C)C)NC1=O (cyclo(LLVL[dY]))	11	35
CC(C)C[C@@H]1NC(=O)[C@H](C(C)C)NC(=O)[C@H](CCCN)NC(=O)[C@H](CC(C)C)NC(=O)[C@@H](Cc2ccc(O)cc2)NC1=O (cyclo(L[Orn]VL[dY]))	0	0
CC(C)C[C@@H]1NC(=O)[C@@H](Cc2ccccc2)NC(=O)[C@H](C(C)C)NC(=O)[C@@H](CC(C)C)NC(=O)[C@@H](CC(C)C)NC1=O (cyclo(L[dL][dL]V[dF]))	21	23
CC[C@@H]1NC(=O)[C@H](CC(C)C)NC(=O)[C@H](CC(C)C)NC(=O)[C@H](Cc2ccccc2)NC(=O)[C@H](CC(C)C)NC1=O (cyclo([Abu]LFLL))	0	0
CC[C@@H]1NC(=O)[C@H](CC(C)C)NC(=O)[C@H](CC(C)C)NC(=O)[C@H](Cc2ccccc2)NC(=O)[C@@H](CC(C)C)NC1=O (cyclo([Abu][dL]FLL))	23	34
CC(C)[C@@H]1NC(=O)[C@H](CC2CCCCC2)NC(=O)[C@H](CO)NC(=O)[C@H](Cc2ccccc2)NC(=O)[C@@H](Cc2ccccc2)N(C)C1=O (cyclo([Cha]V[dNMeF]FS))	11	34
CC(C)C[C@@H]1NC(=O)[C@H](Cc2ccccc2)NC(=O)[C@H](CC(C)C)NC(=O)[C@@H](C(C)C)N(C)C(=O)[C@H](CC2CCCCC2)NC1=O (cyclo([Cha][dNMeV]LFL))	30	49
CC(C)C[C@@H]1NC(=O)[C@H](CC(C)C)NC(=O)[C@H](Cc2ccccc2)N(C)C(=O)[C@H](CC(C)C)NC(=O)[C@H](C(C)C)NC1=O (cyclo([NMeF]LLVL))	30	33
CC(C)C[C@@H]1C(=O)N[C@H](Cc2ccccc2)C(=O)N[C@H](CC(C)C)C(=O)N[C@H](CC(C)C)C(=O)N[C@H](C(C)C)C(=O)N1C (cyclo([dF][dL][dL][dV][dNMeL]))	11	30
CC(C)C[C@@H]1C(=O)N[C@H](CC(C)C)C(=O)N(C)[C@H](C(C)C)C(=O)N[C@H](CC(C)C)C(=O)N[C@H](Cc2ccccc2)C(=O)N1C (cyclo([dF][dNMeL][dL][dNMeV][dL]))	0	25
